Data as given in ChEMBL document CHEMBL2311369, “Synthesis and anticonvulsant activity of new phenytoin derivatives” (Eur J Med Chem, 2013).

How the values were obtained:
Mus musculus [1] = test: Anticonvulsant activity in albino mouse assessed as protection against maximal electroshock-induced seizures measuring mean convulsion threshold at 100 mg/kg, po after 60 mins; type: functional
Procedure, shortened: (§1)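 Adult albino mice (20–25 g, both sexes), groups of six, dosed orally with compound suspended in 1% Tween 80; vehicle controls. 60 min later, ear-electrode current ramped from 1 mA in 0.1 mA/0.2 s steps at 50 Hz until tonic hind-limb extension. Read-out is mean maximal tolerated current (mA), reported as mean ± S.E. of 5–6 animals. One-way ANOVA with Tukey post test versus control.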

Mus musculus [2] = test: Anticonvulsant activity in albino mouse assessed as protection against subcutaneous metrazol-induced seizures at 100 mg/kg, po administered 60 mins prior challenge measured over 20 mins; type: functional
Procedure, shortened: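 Adult albino mice (20–25 g, both sexes), groups of six, dosed orally with 100 mg/kg; a separate group of six serves as control. Pentylenetetrazole 85 mg/kg given s.c. 60 min after dosing. Each mouse is watched alone for 20 min for tonic-clonic convulsions lasting at least 5 s. Mice without generalized convulsions count as protected; result is % protection.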

Mus musculus [3] = test: Neurotoxicity in albino mouse assessed as neurological deficit at 100 mg/kg, ip measured after 1 hr for period of 300 seconds by rotarod test; type: toxicity, organism-based; design: dose 100 mg/kg, route intraperitoneal; settings: in vivo
Procedure, shortened: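 Rotarod at 6 rpm with a 3 cm rod. Male albino mice get two training sessions of 10 and 15 min first. Compound given i.p. at 100 mg/kg in 1% Tween 80, groups of six; vehicle-treated controls. Mice are retested 1 h later. Result is % of mice unable to stay on the rod for 300 s.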

Mus musculus [4] = test: Anticonvulsant activity in albino mouse assessed as protection against maximal electroshock-induced seizures measuring mean convulsion threshold at 30 mg/kg, po after 60 mins; type: functional; procedure, shortened: as §1

SMILES | Activity (Mus musculus [1]) [mA] | Activity (Mus musculus [2]) [%] | Activity (Mus musculus [3]) [%] | Activity (Mus musculus [4]) [mA]
CCNc1nnc(CN2C(=O)NC(c3ccccc3)(c3ccccc3)C2=O)s1 | 5 | 60 |  | 
Cc1ccc(Nc2nnc(CN3C(=O)NC(c4ccccc4)(c4ccccc4)C3=O)s2)cc1 | 5.2 | 40 |  | 
COc1ccc(Nc2nnc(CN3C(=O)NC(c4ccccc4)(c4ccccc4)C3=O)s2)cc1 | 4 | 20 |  | 
O=C1NC(c2ccccc2)(c2ccccc2)C(=O)N1Cc1nnc(Nc2ccc(Cl)cc2)s1 | 4.25 | 0 |  | 
CCn1c(S)nnc1CN1C(=O)NC(c2ccccc2)(c2ccccc2)C1=O | 5.8 | 40 |  | 
O=C1NC(c2ccccc2)(c2ccccc2)C(=O)N1Cc1nnc(S)n1-c1ccccc1 | 6.6 | 40 | 33.33 | 
Cc1ccc(-n2c(S)nnc2CN2C(=O)NC(c3ccccc3)(c3ccccc3)C2=O)cc1 | 6.6 | 20 |  | 
COc1ccc(-n2c(S)nnc2CN2C(=O)NC(c3ccccc3)(c3ccccc3)C2=O)cc1 | 6.6 | 40 | 50 | 
O=C1NC(c2ccccc2)(c2ccccc2)C(=O)N1Cc1nnc(S)n1-c1ccc(Cl)cc1 | 6.2 | 40 |  | 
O=C1NC(c2ccccc2)(c2ccccc2)C(=O)N1Cc1nnc(S)o1 | 5.5 | 80 | 40 | 
CCNC(=S)NNC(=O)CN1C(=O)NC(c2ccccc2)(c2ccccc2)C1=O | 5.2 | 40 |  | 
O=C(CN1C(=O)NC(c2ccccc2)(c2ccccc2)C1=O)NNC(=S)Nc1ccccc1 | 8.4 | 50 | 0 | 6.143
Cc1ccc(NC(=S)NNC(=O)CN2C(=O)NC(c3ccccc3)(c3ccccc3)C2=O)cc1 | 5.8 | 60 |  | 
COc1ccc(NC(=S)NNC(=O)CN2C(=O)NC(c3ccccc3)(c3ccccc3)C2=O)cc1 | 4 | 80 | 16.67 | 
O=C(CN1C(=O)NC(c2ccccc2)(c2ccccc2)C1=O)NNC(=S)Nc1ccc(Cl)cc1 | 5.4 | 0 |  | 
O=C1NC(c2ccccc2)(c2ccccc2)C(=O)N1Cc1nnc(Nc2ccccc2)s1 | 5 | 60 |  | 
O=C1NC(=O)C(c2ccccc2)(c2ccccc2)N1 [PHENYTOIN] | 7.25 | 80 |  | 
